Screens: PubChem, several laboratories
MrgX1 ag: activates human MrgX1 receptor signaling; Q96LB2; MrgX1-HEK293 cells, Fluo-4 calcium fluorescence, agonist mode; active compounds read high; B-score at 10 µM; actives 0.44% (n = 310,000); AID 588627;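 active means calcium response B-score plate-corrected fluorescence ratio at least 3 library SD, with starting fluorescence B-score inside 5 SD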
Target sequence (Q96LB2 whole entry, looked up): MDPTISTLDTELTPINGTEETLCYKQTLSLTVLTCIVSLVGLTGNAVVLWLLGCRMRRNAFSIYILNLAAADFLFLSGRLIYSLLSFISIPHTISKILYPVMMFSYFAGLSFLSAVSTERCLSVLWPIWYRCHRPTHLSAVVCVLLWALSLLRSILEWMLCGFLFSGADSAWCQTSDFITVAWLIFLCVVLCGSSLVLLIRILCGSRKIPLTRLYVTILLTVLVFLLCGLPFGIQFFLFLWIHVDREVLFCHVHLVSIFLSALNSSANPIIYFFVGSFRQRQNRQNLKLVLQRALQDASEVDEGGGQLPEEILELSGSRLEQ
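Test system: HEK293 cells stably expressing human MrgX1 receptor; amount: 15,000 cells per well; doses: compound delivered in addition one of three; times: overnight plating before 1 h dye loading; detection: Fluo-4 NW calcium-flux fluorescence, kinetic read; read-out basis: B-scored fluorescence response ratio; controls: positive and negative controls per plate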
MrgX1 antag: blocks BAM8-22 activation of human MrgX1 receptor. MRGX1-HEK293 calcium flux, Fluo-4, BAM8-22 antagonism; active compounds read low. B-score at 10 µM. actives 1.3% (n = 310,000). AID 588676;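 active means calcium-response B-score plate-corrected more than 3 library SD below zero, starting fluorescence within 5 deviations, no agonist response on first addition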;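 further: peak minus trough fluorescence over baseline after final BAM8-22 challenge near maximal dose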
RGS4 inh: inhibitors of human RGS4. P49798. HEK293 M3R/RGS4 inducible, Fluo-4 calcium flux; active compounds read high; triggered by carbachol at its EC20. B-score at 10 µM. actives 0.45% (n = 310,000);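 active means B-score, a plate-corrected calcium signal, over three deviations above library mean, with baseline fluorescence within five deviations of library mean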;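 further: RGS4 expression induced by doxycycline in cells with stable M3 receptor; B-score is computed from the integrated fluorescence ratio over baseline after carbachol; higher B-score means a larger calcium signal and so more RGS4 inhibition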
Target sequence (P49798 whole entry, looked up): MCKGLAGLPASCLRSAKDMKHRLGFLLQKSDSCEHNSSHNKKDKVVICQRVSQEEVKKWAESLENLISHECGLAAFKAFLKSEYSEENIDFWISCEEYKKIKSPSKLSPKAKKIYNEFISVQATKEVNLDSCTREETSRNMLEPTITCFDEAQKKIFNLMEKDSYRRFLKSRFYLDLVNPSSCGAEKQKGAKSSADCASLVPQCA
Hep lipid drop: modulators of hepatic lipid droplet formation; AML12 mouse hepatocytes, oleate lipid droplets, BODIPY imaging; actives 0.4% (n = 240,000); inhibition, % at 6.5 µM;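 active means lipid droplet intensity inhibited by at least 50%, with more than 500 cells counted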
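Assay system: AML12 mouse liver cells | Compound: 6.5 µM single-point dosing | Schedule: Overnight exposure | Technique: Fluorescence imaging, 20x objective, two fields per well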
RGS4 act: potentiators or activators of RGS4 | HEK293 M3R/inducible RGS4, carbachol calcium flux Fluo4; active compounds read low | B-score at 10 µM | actives 0.92% (n = 310,000) | AID 463111;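 active means B-score of the integrated calcium signal more than 4 SD below the library mean, with starting fluorescence not abnormally high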;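 further: negative B-score means reduced calcium response which marks RGS4 activation or potentiation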
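System: HEK293 FlpIn-TREx cells, stable M3R, doxycycline-inducible RGS4. Timing: overnight RGS4 induction, 30 min dye load 37 °C, 20 min compound RT. Also added: carbachol, ECmax concentration. Measured by: Fluo4 fluorescence kinetic imaging of calcium. Evaluation: integrated calcium ratio converted to B score.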
MrgX1 allo act: allosterically activates human MrgX1 receptor signaling | Q96LB2 | MrgX1-HEK293, Fluo-4 calcium flux, FDSS; active compounds read high | B-score at 10 µM | actives 0.63% (n = 310,000) | AID 588675;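 active means plate-corrected calcium response at least 3 library SD above typical, normal starting fluorescence, not activating the receptor alone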;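 further: compound read alongside a low EC10 to EC30 dose of BAM8-22 agonist; peak minus trough fluorescence over baseline measured at the second addition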
Starred values were filed as active, the others as inactive; i = inactive; . = not tested or not shown. The list is not random: actives were taken first. Their share in the collection is about 3.8%.

SMILES	MrgX1 ag	MrgX1 antag	RGS4 inh	Hep lipid drop	RGS4 act	MrgX1 allo act
OC(COc1ccc(C2C=CCC2)cc1)CN1CCCCC1 (configuration not stated)	i	i	i	.	-7*	i
O=C(Cn1nc(-c2ccccc2)ccc1=O)Nc1ccc(N2CCN(C(=O)c3cccs3)CC2)cc1	i	i	i	43	i	i
O=C(CN(C1CCCCC1)S(=O)(=O)c1ccccc1)N1CCCC1	i	i	i	6	i	i
COc1ccc(CN(CCC(c2ccccc2)c2ccco2)C(=O)c2ccco2)cc1 (configuration not stated)	i	i	i	-13	-8.2*	i
COCC(C)NC(=O)Cn1c(SCc2ccccc2)nc2ccccc21 (configuration not stated)	i	i	i	-7	i	i
COc1ccc2oc(C(=O)OC(C)C(=O)NC3(C#N)CCCCC3)c(C)c2c1 (configuration not stated)	i	i	i	.	i	i
CC(Sc1nnc(-c2ccc(OC(F)F)cc2)n1N)C(=O)NCC1CCCO1 (configuration not stated)	i	i	i	.	i	i
c1ccc(-c2ccccc2OCCCCN2CCCCCC2)cc1	i	i	i	3	-7*	i
O=c1cc(-c2ccccc2)c2c(O)cc(O)cc2o1	29*	i	i	-1	i	i
COc1ccc(C(=O)C2CCN(C(=O)Nc3ccc(C)cc3)CC2)cc1	i	i	i	32	i	i
Cc1c(C(=O)OC(C)C(C)C[N+](C)(C)C)oc2ccccc12 (configuration not stated)	i	i	i	9	-8.4*	i
O=C(N/N=C/c1ccc([N+](=O)[O-])s1)c1ccccc1Br	i	-5.3*	i	.	i	i
COc1ccccc1C(=O)Nc1ccc2c(c1)nc(CCNC(=O)c1ccco1)n2C	i	i	i	-1	i	i
Cc1cccc(N2CCN(C(=O)Cc3ccccc3[N+](=O)[O-])CC2)c1C	i	i	i	-2	i	i
Cc1nn(C(C)C(=O)NC(C)CCc2ccccc2)c(=O)c2cc3occc3n12 (configuration not stated)	i	-7.6*	i	-24	i	i
Nc1cc(N)nc(CS)n1	i	i	i	-15	i	i
CCCC(=O)Nc1ccc(Br)cn1	i	i	i	5	i	i
COC1=C/C(=C/c2c(N)n3nc(CC(=O)N4CCCC4)sc3nc2=O)C=CC1=O	i	-5.9*	i	-1	i	i
Cc1ccccc1-n1c(C)nnc1SCC(=O)N1CCc2ccccc2C1	i	i	i	-8	i	i
CC1(C)CC(=O)C2=C(C1)OC(N)=C(C#N)C2c1ccoc1 (configuration not stated)	i	i	i	-2	i	i
CCc1ccc(S(=O)(=O)N/N=C\c2ccc3c(c2)OCO3)cc1	i	i	i	12	i	i
c1ccc(-c2ccc(-c3csnn3)cc2)cc1	i	i	i	.	i	i
O=C(CSCc1c(Cl)cccc1Cl)Nc1ccc2c(c1)OCO2	i	i	i	.	-7.5*	i
O=C1NC(=S)N/C1=C\c1ccc(Oc2ccc(C(F)(F)F)cc2[N+](=O)[O-])c(Cl)c1	i	i	i	12	i	i
CC(C)(C)[C@H]1C=C(C(=O)N2CCN(Cc3ccccc3)CC2)O[C@@H](OCc2ccc(CO)cc2)C1	i	i	i	-2	i	7.4*
SMILES	MrgX1 ag	MrgX1 antag	RGS4 inh	Hep lipid drop	RGS4 act	MrgX1 allo act
Cc1ccc(S(=O)(=O)N2CCCOC2CNC(=O)C(=O)NCc2ccccn2)cc1 (configuration not stated)	i	i	i	0	i	i
COc1ccccc1NC(=O)Cn1c([N+](=O)[O-])cnc1C	i	i	i	-2	i	i
OC(CC#CCN1CCCCC1)(c1ccccc1)c1ccccc1	i	i	i	8	-7.5*	i
CC(=O)OCCn1c2nc(=O)[nH]c(=O)c-2nc2cc(C)c(C)cc21	i	i	i	2	-7.7*	i
Cc1ccc(CSCc2ccc(C(=O)NCCCN3CCOCC3)o2)cc1	i	i	i	-3	i	6.7*
COc1ccc(CN(CCC(c2ccc(F)cc2)C2CCOC(C)(C)C2)C(=O)c2ccco2)cc1 (configuration not stated)	i	i	i	-10	-8.2*	i
CCCCCCC(=O)NNC(=O)c1c(O)c2ccccc2n(CC)c1=O	i	i	i	11	i	i
COc1ccc(NC(=S)N(CCCN2CCCC2)Cc2ccco2)cc1	i	i	i	8	i	i
COc1ccc(C(CNC(=O)C(C)(C)Oc2ccc(Cl)cc2)N2CCCCC2)cc1 (configuration not stated)	i	i	i	-11	i	i
Cc1ccc(S(=O)(=O)c2c(C)cc(C)nc2Oc2cccc(C(F)(F)F)c2)cc1	i	i	i	.	-8.2*	i
CC1CCN(C(=O)CSc2n[nH]c(-c3cccs3)n2)CC1	i	i	i	8	i	i
COc1ccc(C2=NN(C(=O)c3cccs3)C(O)(C(F)(F)F)C2)cc1 (configuration not stated)	i	i	i	6	i	i
O=[N+]([O-])/C=C/c1c(OCc2ccccc2)ccc2ccccc12	i	i	13*	3	i	i
COc1ccc(/C=C2\N=C3CCCCCN3C2=O)cc1OC	i	-4.7*	i	.	i	i
Cn1c(=O)cc(SCC(=O)NCCC2=CCCCC2)c2ccc(Cl)cc21	i	i	i	-20	i	i
